Assay outcomes as filed in PubChem.
KCNQ1 pot: potentiators or activators of human KCNQ1 potassium channel; P51787; CHO-K1 KCNQ1, thallium flux FluxOR fluorescence; hits give high values; B-score at 10 µM; 310,000 compounds, 0.35% hits; AID 2648;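 active = fluorescence ratio B-score, a plate-corrected score, at least three library SD, with initial intensity B-score within 5 SD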
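assay system = KCNQ1-transfected CHO-K1 cells | medium = assay buffer with matched DMSO | probe or stimulus = depolarizing K+/Tl+ stimulus, K2SO4 and Tl2SO4 each 12.5 mM in 5x stock | dosing = single dose | incubation = dye 90 min, compound 20 min, room temperature | detection = kinetic FluxOR fluorescence, 10 s baseline plus 110 s post-stimulus | evaluation = ratio B score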
KCNK9 block: human KCNK9 channel inhibition. HEK293 KCNK9, FluxOR thallium flux fluorescence; hits give low values. B-score at 10 µM. 310,000 compounds, 1.2% hits. AID 488922;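 active = ratio B-score over 3 SD below the library mean, with starting fluorescence within 5 SD of its mean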;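 also: negative B-score means less thallium flux so channel inhibition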
KCNQ1 inh: human KCNQ1 channel inhibition; CHO-K1 KCNQ1, FluxOR thallium flux fluorescence; hits give high values; P51787; AID 2642; B-score at 10 µM; 310,000 compounds, 1.3% hits;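 active = compounds whose thallium flux B-score, printed positive for inhibition, exceeds three library SD while starting fluorescence stays within three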;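 also: channel opened by potassium depolarization with thallium stimulus after 20 min compound exposure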
KCNK3 inh: human KCNK3 channel inhibition, primary screen; O14649; CHO-KCNK3 thallium flux, FluxOR fluorescence; hits give low values; B-score at 10 µM; 340,000 compounds, 0.84% hits; AID 602410;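 active = B-score under library mean minus 4 SD, starting fluorescence ratio at most library mean plus 5 SD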;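 also: more negative B-score means stronger inhibition of thallium flux through KCNK3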
hERG protect: compounds protecting human hERG from proarrhythmic drug block; Q12809; CHO-hERG, FluxOR thallium flux, dofetilide IC70 present; activation (rescue from dofetilide block), less the hit threshold, % at 10 µM; 310,000 compounds, 0.51% hits;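 active = activation above the mean of controls blocked by dofetilide plus 5 SD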;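 also: thallium influx through hERG after potassium depolarization seen as dye fluorescence rise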
Target sequence (Q12809 whole entry, looked up): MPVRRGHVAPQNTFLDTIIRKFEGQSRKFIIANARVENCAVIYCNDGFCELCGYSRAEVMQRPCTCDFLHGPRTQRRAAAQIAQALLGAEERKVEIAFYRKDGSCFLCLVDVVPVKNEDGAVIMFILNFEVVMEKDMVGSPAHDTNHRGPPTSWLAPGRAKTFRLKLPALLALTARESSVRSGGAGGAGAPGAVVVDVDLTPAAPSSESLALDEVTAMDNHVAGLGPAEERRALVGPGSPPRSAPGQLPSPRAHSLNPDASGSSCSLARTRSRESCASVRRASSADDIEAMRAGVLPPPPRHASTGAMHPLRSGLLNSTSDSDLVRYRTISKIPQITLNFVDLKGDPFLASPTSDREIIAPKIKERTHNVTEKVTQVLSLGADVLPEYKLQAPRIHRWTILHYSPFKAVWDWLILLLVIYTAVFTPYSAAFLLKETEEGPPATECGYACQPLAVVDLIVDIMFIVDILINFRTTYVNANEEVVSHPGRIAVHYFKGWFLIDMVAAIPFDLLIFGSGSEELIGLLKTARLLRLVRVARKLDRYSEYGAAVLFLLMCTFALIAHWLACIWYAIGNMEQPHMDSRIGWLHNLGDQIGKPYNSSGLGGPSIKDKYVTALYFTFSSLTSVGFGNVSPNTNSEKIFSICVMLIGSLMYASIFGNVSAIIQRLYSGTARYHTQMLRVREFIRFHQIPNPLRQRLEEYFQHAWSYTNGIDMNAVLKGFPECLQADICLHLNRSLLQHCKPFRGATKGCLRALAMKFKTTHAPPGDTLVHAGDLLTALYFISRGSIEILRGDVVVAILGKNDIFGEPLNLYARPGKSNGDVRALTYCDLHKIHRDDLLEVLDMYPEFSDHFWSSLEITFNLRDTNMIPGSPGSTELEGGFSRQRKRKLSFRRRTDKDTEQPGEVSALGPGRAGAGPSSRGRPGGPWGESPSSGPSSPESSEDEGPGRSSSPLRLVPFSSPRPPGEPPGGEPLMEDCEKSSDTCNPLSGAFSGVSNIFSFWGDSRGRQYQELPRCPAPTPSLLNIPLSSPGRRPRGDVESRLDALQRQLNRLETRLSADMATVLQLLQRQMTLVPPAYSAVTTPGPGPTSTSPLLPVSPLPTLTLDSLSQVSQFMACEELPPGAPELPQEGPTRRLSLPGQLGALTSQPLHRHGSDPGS
Kir21 block: inhibitors of mouse Kir2.1 inward-rectifier potassium channel | HEK293-Kir2.1, FluxOR thallium flux fluorescence; hits give low values | 310,000 compounds, 0.85% hits | AID 1672 | P35561 | B-score at 10 µM;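 active = fluorescence ratio B-score at or below minus 3 SD of library scores, with starting-brightness B-score within 2 SD, cut at about -4.2 in these data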;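 also: channel flux triggered by added potassium and thallium sulfate stimulus; B-score of peak minus minimum fluorescence over baseline after thallium stimulus; more negative B-score means stronger Kir2.1 block with less thallium influx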
KCNK9 block conf: confirmation of human KCNK9 potassium channel inhibitors; HEK293 KCNK9 cells, FluxOR thallium flux fluorescence; AID 492992; shares compounds with KCNK9 block; inhibition, % at 10 µM; 4,900 compounds, 43% hits;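 active = thallium signal inhibited by more than 5 SD of the compound-free buffer control wells, on both duplicate plates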;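 also: 0% = assay buffer control wells without compound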
Kir21 sel: tests whether KCNK9 modulators also affect mouse Kir2.1. shares compounds with KCNK9 block. Kir2.1 cells, FluxOR thallium flux fluorescence. inhibition, % at 10 µM. AID 492993. 4,900 compounds, 4% hits;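 active = thallium signal drop more than 5 SD beyond the mean of the no-compound control wells, seen in both duplicate plates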;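 also: signal is fluorescence rise after thallium addition divided by baseline fluorescence; plate controls were assay buffer only for no effect and full block by chlorpromazine control for full effect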
HEK293 Tl ctr: non-induced cell nonspecific activity of KCNK9 modulators; shares compounds with KCNK9 block; non-induced KCNK9-HEK293, FluxOR thallium flux; inhibition, % at 10 µM; 4,900 compounds, 40% hits; AID 492997;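 active = thallium signal drop beyond 5 SD of the untreated control mean, on both duplicate plates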;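 also: plate controls were buffer only IC0 wells for no effect and SID17386958 at its maximal inhibitory level for full effect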
KCNK3 inh conf: confirmation of human KCNK3 two-pore domain potassium channel inhibitors; shares compounds with KCNK3 inh; CHO-KCNK3 thallium flux, FluxOR fluorescence; 0% buffer, 100% carvedilol maximal block; ratio percent of control, % at 10 µM; 2,400 compounds, 99% hits;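 active = ratio percent of control, averaged over triplicates, above buffer control mean plus 5 SD, cut at about 64% in these data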;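 also: ratio is the fluorescence rise from min to max over baseline after thallium stimulus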
KCNK3 uninduced: activity in cells without induced KCNK3 expression; shares compounds with KCNK3 inh; non-induced KCNK3 parental cells, FluxOR thallium flux; hits give low values; thallium flux ratio (lower = more inhibition) at 10 µM; 2,400 compounds, 40% hits; AID 651747;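 active = thallium flux ratio, averaged over three wells, more than 5 SD below the buffer control mean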;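 also: host cells are CHO cells without KCNK3 induction; ratio is peak minus trough fluorescence over baseline then normalized to buffer controls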
An asterisk follows results filed as active; i = inactive; . = not tested or not shown. The list is not random: actives were taken first. Their share in the collection is about 3.8%.

SMILES	KCNQ1 pot	KCNK9 block	KCNQ1 inh	KCNK3 inh	hERG protect	Kir21 block	KCNK9 block conf	Kir21 sel	HEK293 Tl ctr	KCNK3 inh conf	KCNK3 uninduced
Cc1ccc(S(=O)(=O)NC(=O)c2cc(C)n(-c3ccccc3)c2C)cc1	i	i	i	i	-10.1	-0.37	.	.	.	.	.
CC(C)N(Cc1nc(-c2ccc(Cl)cc2)no1)C(=O)C(c1ccccc1)c1ccccc1	i	-10.5*	i	-9.92*	-11.6	0.01	55.0%*	i	40.0%*	129.3*	0.133*
CCOC(=O)c1sc(-c2ccccc2)cc1NC(=O)CSc1nnnn1C	i	-10.7*	i	-11.9*	-5.8	1.96	52.5%*	i	34.5%*	86.7*	i
Cc1cc(C)c(S(=O)(=O)N(C)CC(=O)NCc2ccncc2)c(C)c1	i	i	i	i	-9.4	-1.09	.	.	.	.	.
O=S(=O)(NCCSCc1c(Cl)cccc1Cl)c1ccc2c(c1)OCCO2	i	i	i	i	-14.0	-1.62	.	.	.	.	.
CCn1c(CSc2nc3ccccc3s2)nnc1SCC(N)=O	i	i	i	i	-8.8	0.61	.	.	.	.	.
N#Cc1cccc(NC(=O)CN2CCN(Cc3ccccc3)CC2)c1	i	i	i	i	-7.8	-0.09	.	.	.	.	.
CSc1nc(N2CCN(c3ccccc3Cl)CC2)c2ccccc2n1	i	-14.2*	i	i	-12.3	-0.71	59.5%*	i	33.5%*	104.0*	i
COC(=O)N/N=C\c1c(C)nn(-c2ccccc2)c1Cl	i	i	i	i	-8.6	-1.35	.	.	.	.	.
c1ccc(-c2nc(NCc3ccco3)c3oc4ccccc4c3n2)cc1	i	-8.67*	i	i	-17.9	-0.22	38.5%*	i	35.0%*	.	.
CC(=O)Nc1cccc(-c2nc3ccc(NC(C)=O)cc3[nH]2)c1	i	i	i	i	-4.3	-1.84	.	.	.	.	.
C=CCC(c1ccccc1F)N(CCN1CCOCC1)C(=O)Nc1cccc(Cl)c1 (centres undefined)	i	-12.9*	i	-8.94*	-14.4	-0.26	57.0%*	i	39.5%*	127.3*	0.14*
O=C(/C=C/Nc1ccccc1C(F)(F)F)c1ccco1	i	-8.8*	i	-9.12*	-0.6	0.52	i	i	i	90.3*	i
CCCCOC1(c2ccccc2)OC(=O)c2ccccc21 (centres undefined)	i	-15.7*	i	i	-8.6	-0.17	54.5%*	i	51.5%*	100.7*	i
COc1ccc(OC(C)C(=O)N(C)Cc2nc(-c3cccc(C)c3)no2)cc1 (centres undefined)	i	i	i	i	-11.7	-1.32	i	i	i	.	.
COc1cc(O)cc2c1[C@@H]1Oc3c(ccc(O)c3CC=C(C)C)[C@@H]1CO2	i	-11.6*	i	i	-25.6	-5.15*	54.0%*	i	i	136.7*	0.124*
CN(C)c1nnc(-c2ccc(Cl)cc2)o1	i	i	i	i	-7.5	0.3	.	.	.	.	.
COc1cc2c(cc1OC)C(c1cccc([N+](=O)[O-])c1)N(C(=O)c1ccc(F)cc1)CC2 (centres undefined)	i	-17.1*	11*	-10.9*	-12.4	0.41	74.0%*	i	37.5%*	96.0*	0.155*
C(=N\N1CCN(Cc2ccccc2)CC1)/c1cccs1	i	i	i	i	-4.5	1.86	.	.	.	.	.
Cc1ccc(NC(=O)N2CCCCCC2)cc1C	i	i	i	i	-9.1	-0.81	.	.	.	.	.
CO[C@H]1CC[C@@]2(C)[C@@H](CC[C@@H]3[C@@H]2CC[C@@]2(C)[C@H]3C[C@H](C(=O)N[C@@H](CCCN=C(N)N)C(=O)NCC(=O)N[C@@H](CC(=O)O)C(N)=O)O[C@]23CCCO3)C1	.	.	.	i	.	.	.	.	.	.	.
CCN1c2ccccc2-c2nc3ccccc3n2C1c1ccco1 (centres undefined)	i	-9.12*	i	-9.24*	-17.2	-6.37*	40.0%*	28.5%*	44.0%*	128.3*	0.14*
NC1=NC[C@H](Cc2ccc(O)cc2)N1CCCCC1CCCCC1	i	i	i	i	-24.7	-2.22	.	.	.	.	.
COc1ccc2oc(C(=O)N3CCN(C/C=C/c4ccccc4)CC3)c(C)c2c1	.	.	.	i	.	.	.	.	.	.	.
O=C(COc1ccccc1Cc1ccccc1)Nc1cccnc1	.	.	.	i	.	.	.	.	.	.	.
SMILES	KCNQ1 pot	KCNK9 block	KCNQ1 inh	KCNK3 inh	hERG protect	Kir21 block	KCNK9 block conf	Kir21 sel	HEK293 Tl ctr	KCNK3 inh conf	KCNK3 uninduced
CC(NCc1cc(Br)ccc1OCC(N)=O)C12CC3CC(CC(C3)C1)C2 (centres undefined)	i	i	i	i	-5.4	-2.83	.	.	.	.	.
Cc1ccccc1-c1cc(-c2ccccc2O)on1	i	i	i	-9.16*	-6.8	1.45	.	.	.	118.3*	i
Cc1ccc(CSc2nc3ccccc3c(=O)n2Cc2ccco2)cc1	i	-17.7*	i	-8.93*	-8.9	0.01	80.5%*	i	45.0%*	115.3*	0.158*
O=C(CN1CCN(C(=O)CNC(=O)c2ccc3c(c2)OCO3)CC1)Nc1cccc(F)c1	.	.	.	i	.	.	.	.	.	.	.
COc1ccc(-c2[nH]c(-c3ccc4c(c3)OCO4)nc2-c2ccccc2)cc1	i	-10.7*	11*	-10.2*	-7.2	0.84	55.5%*	i	35.0%*	153.7*	0.105*
Cc1ccc(NS(=O)(=O)c2ccc(Cl)c(C(=O)Nc3cccc(C(=O)O)c3)c2)cc1	i	i	i	i	-4.3	0.48	.	.	.	.	.
CCN1CC2=C(OC(N)=C(C#N)C2c2ccccc2)/C(=C\c2ccccc2)C1 (centres undefined)	i	-8.79*	i	-8.92*	-21.3	0.01	29.0%*	i	26.0%*	105.3*	i
c1ccc2c(c1)CCc1ccccc1C2=C1CCNCC1	i	i	i	i	-9.4	-3.02	.	.	.	.	.
O=C(Nc1ccc(O)c(-c2nc3ccccc3o2)c1)C1(c2ccccc2)CCCC1	i	-12*	i	-9.57*	-13.7	-1.01	39.5%*	i	i	100.3*	i
